# Test results: ChEMBL document CHEMBL1122326, “Nonsteroidal antiinflammatory agents. 2. [(Heteroarylamino)phenyl]alkanoic acids” (J Med Chem, 1983)
# How the values were obtained:
# Mus musculus [1] = assay: ED50 value was evaluated for analgesic activity by phenylquinone -induced writhing test in mice on peroral administration; assay type: functional; settings: po
# Method in brief: (§1)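 Female ddN mice, 5 to 15 per dose, given drug orally in 0.5% aqueous tragacanth. Writhing was induced by ip phenylquinone (0.03%), and writhes were counted over 15 min.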
# Rattus norvegicus [2] = assay: ED50 value was evaluated for antiinflammatory activity by carrageenan-induced rat paw edema method (CPE) on peroral administration; assay type: functional; settings: po
# Method in brief: (§2)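 Male Wistar rats, 5 to 10 per dose, 4 to 5 doses per drug, given orally in 0.5% aqueous tragacanth. Edema was induced by subcutaneous carrageenin into the left hind paw. A rat counted as positive at ≥25% inhibition versus vehicle at 3 h. ED50 with 95% confidence limits was calculated by Litchfield-Wilcoxon, after a screen at 80 mg/kg.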
# Rattus norvegicus [3] = assay: ED50 value was evaluated for antiinflammatory activity by carrageenan-induced rat paw edema method (CPE) on peroral administration; value may range from 12.71 to 51.24; assay type: functional; settings: po; method in brief: as §2
# Rattus norvegicus [4] = assay: ED50 value was evaluated for antiinflammatory activity by carrageenan-induced rat paw edema method (CPE) on peroral administration; value may range from 39.61 to 80.81; assay type: functional; settings: po; method in brief: as §2
# Rattus norvegicus [5] = assay: ED50 value was evaluated for antiinflammatory activity by carrageenan-induced rat paw edema method (CPE) on peroral administration; value may range from 7.05 to 37.13; assay type: functional; settings: po; method in brief: as §2
# Mus musculus [6] = assay: ED50 value was evaluated for analgesic activity by phenylquinone -induced writhing test in mice on peroral administration; value may range from 35.3 to 283; assay type: functional; settings: po; method in brief: as §1
# Rattus norvegicus [7] = assay: Evaluated for the UD50 value by gastric ulcer assay in rats on peroral administration of dose; value ranges from 82.3-182; assay type: functional, Stomach
# Method in brief: (§3)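 Male Wistar rats fasted for 24 h were given a single oral dose in 0.5% aqueous tragacanth and killed 6 h later. Stomachs were inspected macroscopically. UD50 is the dose producing ulcers in 50% of rats, taken from each compound's regression line.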
# Mus musculus [8] = assay: ED50 value was evaluated for analgesic activity by phenylquinone -induced writhing test in ddN strain mice on peroral administration; value ranges from 32.7-76.20; assay type: functional; settings: po
# Rattus norvegicus [9] = assay: ED50 value was evaluated for antiinflammatory activity by carrageenan-induced rat paw edema method (CPE) on peroral administration; value may range from 50.5 to 120.0; assay type: functional; settings: po; method in brief: as §2
# Mus musculus [10] = assay: ED50 value was evaluated for analgesic activity by phenylquinone -induced writhing test in mice on peroral administration; value may range from 20.6 to 66.0; assay type: functional; settings: po; method in brief: as §1
# Rattus norvegicus [11] = assay: Evaluated for the UD50 value by gastric ulcer assay in rats on peroral administration of dose; value may range from 368-807; assay type: functional, Stomach; method in brief: as §3
# [12] = Evaluated for the acute lethal toxicity in mice on peroral administration of dose; value may range from 430 to 1236; assay type: organism-based; settings: mouse, in vivo, po
# Method in brief: (§4)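 Single oral dose, in 0.5% aqueous tragacanth, given to male Std:ddY mice. LD50 was derived from mortality over 7 days.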
# [13] = Ratio between UD50 and ED50 in carrageenan paw edema was determined; assay type: functional
# Method in brief: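 Gastric UD50 (fasted male Wistar rats, single oral dose, stomach scored macroscopically at 6 h) was divided by oral CPE ED50 (male Wistar rats, paw carrageenin, ≥25% inhibition at 3 h, Litchfield-Wilcoxon).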
# Mus musculus [14] = assay: ED50 value was evaluated for analgesic activity by phenylquinone-induced writhing test in mice on peroral administration; assay type: functional; settings: po; method in brief: as §1
# [15] = Evaluated for the acute lethal toxicity in mice on peroral administration of dose; value may range from 1539 to 2362; assay type: organism-based; settings: mouse, in vivo, po; method in brief: as §4
# Rattus norvegicus [16] = assay: Evaluated for the UD50 value by gastric ulcer assay in rats on peroral administration of dose; assay type: functional, Stomach; method in brief: as §3
# Rattus norvegicus [17] = assay: ED50 value was evaluated for antiinflammatory activity by carrageenan-induced rat paw edema method (CPE) on peroral administration; value may range from 3.87 to 25.90; assay type: functional; settings: po; method in brief: as §2
SMILES,ED50 (Mus musculus [1]) [mg/kg],ED50 (Rattus norvegicus [2]) [mg/kg],also measured
Cc1ccc(Nc2ccc(C(C)C(=O)O)cc2)nc1 (stereo not drawn),≥ 100,≥ 80,–
CC(C(=O)O)c1ccc(Nc2ccccc2)cc1 (stereo not drawn),> 100,–,ED50 (Rattus norvegicus [3]): 25.5 mg/kg
CC(C(=O)O)c1ccc(Nc2ccc([N+](=O)[O-])cn2)cc1 (stereo not drawn),≥ 100,–,ED50 (Rattus norvegicus [4]): 56.6 mg/kg
O=C(O)Cc1ccc(Nc2ccccn2)cc1,> 100,–,ED50 (Rattus norvegicus [5]): 15.8 mg/kg
CC(C(=O)O)c1ccc(Nc2ccc(Cl)cn2)cc1 (stereo not drawn),≥ 100,≥ 80,–
CC(C(=O)O)c1ccc(Nc2ccc(Br)cn2)cc1 (stereo not drawn),–,≥ 80,ED50 (Mus musculus [6]): 100 mg/kg
O=C(O)Cc1cccc(Nc2ccccn2)c1,≥ 100,> 80,–
CC(C)Cc1ccc(C(C)C(=O)O)cc1 (stereo not drawn) [IBUPROFEN],–,–,UD50 (Rattus norvegicus [7]): 124.6 mg/kg; ED50 (Mus musculus [8]): 50 mg/kg
O=C(O)Cc1ccc(Nc2ccncc2)cc1,–,> 80,–
Cc1cc(Nc2ccc(C(C)C(=O)O)cc2)ncn1 (stereo not drawn),≥ 100,> 80,–
Cc1ccnc(Nc2ccc(C(C)C(=O)O)cc2)c1 (stereo not drawn),> 100,> 80,–
CC(C(=O)O)c1cccc(Nc2ccccn2)c1 (stereo not drawn),> 100,–,ED50 (Rattus norvegicus [9]): 77.9 mg/kg
CC(C(=O)O)c1ccc(Nc2ccccn2)cc1Cl (stereo not drawn),≥ 100,≥ 80,–
CC(C(=O)O)c1ccc(Nc2ccncc2)cc1 (stereo not drawn),≥ 100,> 80,–
Cc1cccc(Nc2ccc(C(C)C(=O)O)cc2)n1 (stereo not drawn),> 100,> 80,–
Cc1cc(C(C)C(=O)O)ccc1Nc1ccccn1 (stereo not drawn),–,16.8,ED50 (Mus musculus [10]): 36.9 mg/kg
CC(C(=O)O)c1ccc(Nc2ccc3ccccc3n2)cc1 (stereo not drawn),≥ 100,> 80,–
CC(C(=O)O)c1ccc(Nc2ccccn2)c(Cl)c1 (stereo not drawn),–,–,UD50 (Rattus norvegicus [11]): 545 mg/kg; LD50 [12]: 729 mg/kg; Ratio [13]: 41.6
Cc1cc(Nc2ccc(CC(=O)O)cc2)ncn1,> 100,> 80,–
Cc1cccnc1Nc1ccc(C(C)C(=O)O)cc1 (stereo not drawn),≥ 100,≥ 80,–
CSc1nccc(Nc2ccc(CC(=O)O)cc2)n1,–,> 80,ED50 (Mus musculus [14]): > 100 mg/kg
CC(C(=O)O)c1ccc(Nc2ccccn2)cc1 (stereo not drawn),–,–,LD50 [15]: 1910 mg/kg; UD50 (Rattus norvegicus [16]): >640 mg/kg; ED50 (Rattus norvegicus [17]): 10 mg/kg; Ratio [13]: > 64
O=C(O)Cc1ccc(Nc2ccc3ccccc3n2)cc1,≥ 100,> 80,–
